Screening results as filed in PubChem BioAssay.
RGS16-Gao – RGS16-Galphao interaction regulator (human). O15492+P09471. bead-based flow cytometry RGS16-Galphao binding, fluorescence; actives lie on both sides. binding response (% of control), % at 10 µM. hit rate 0.38% among 220,000;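 note: Galphao activated by GDP with aluminum fluoride before binding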
Target sequence (O15492 whole entry, looked up): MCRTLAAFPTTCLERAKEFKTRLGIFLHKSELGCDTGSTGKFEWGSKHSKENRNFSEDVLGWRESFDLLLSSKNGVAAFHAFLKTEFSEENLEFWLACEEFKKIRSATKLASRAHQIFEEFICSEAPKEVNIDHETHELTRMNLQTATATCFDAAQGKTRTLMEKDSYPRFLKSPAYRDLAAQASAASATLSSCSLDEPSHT
Target sequence (P09471 whole entry, looked up): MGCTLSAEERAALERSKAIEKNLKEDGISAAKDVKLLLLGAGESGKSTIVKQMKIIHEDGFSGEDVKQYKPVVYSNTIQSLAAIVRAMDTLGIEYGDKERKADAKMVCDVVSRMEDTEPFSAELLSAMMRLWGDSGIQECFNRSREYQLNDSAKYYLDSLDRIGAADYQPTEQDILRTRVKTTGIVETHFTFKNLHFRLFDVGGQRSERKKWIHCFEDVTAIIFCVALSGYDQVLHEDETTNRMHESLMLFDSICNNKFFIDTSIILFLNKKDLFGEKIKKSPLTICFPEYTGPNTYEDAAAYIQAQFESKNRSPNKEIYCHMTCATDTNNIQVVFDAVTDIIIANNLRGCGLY
Biofilm kill mix – mixtures killing C. albicans biofilm. C. albicans biofilm persisters + clotrimazole, fluorescence viability; primary screen in compound mixtures of four per well. inhibition, % at 7.6 µM. hit rate 0.02% among 120,000;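 active = inhibition above 30.3% in the primary screen of four-compound pools, then above 30% when the compound was retested; inconclusive = passed the primary limit but could not be retested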;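 note: compounds exposed to preformed 24 h biofilms for 48 h; 0% = untreated biofilm control and 100% = clotrimazole plus chlorhexidine kill blank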
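Probe or stimulus – Clotrimazole 50 µg/mL co-treatment · System – C. albicans biofilms · Schedule – 24 h biofilm formation, then 48 h compound exposure, 37 °C · Evaluation – percent inhibition of biofilm viability · Technique – 2-h Alamar Blue fluorescence, 535/590 nm excitation/emission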
RGS4-Gao reg – modulates binding of RGS4 to human Galphao; P09471; Multiplexed bead flow cytometry; actives lie on both sides; binding response (% of control), % at 10 µM; hit rate 0.33% among 220,000; AID 1415; in the data active = binding response below about 49% or above about 150%; inactive = in between;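 note: fluorescent Galphao activated with aluminum fluoride binding bead-coupled RGS4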
Target sequence (P09471 whole entry, looked up): as above
RGS7-Gao reg – regulators of human RGS7-Galphao interaction; hit rate 0.35% among 220,000; Multiplexed bead flow cytometry, RGS7-Galphao binding; actives lie on both sides; AID 1439; binding response (% of control), % at 10 µM; in the data active = binding response below about 49% or above about 150%; inconclusive = no clear call, values can overlap the other calls; inactive = in between;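 note: fluorescent Galphao held in activated GDP-AlF4 state binding bead-coupled RGS7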
RGS8-Gao – human RGS8-Galphao interaction regulation; response (percent of control binding), % at 10 µM; AID 1423; P09471; multiplexed bead flow cytometry, RGS8-Galphao binding; actives lie on both sides; hit rate 0.34% among 220,000; in the data active = response below about 60% or above about 140%; inactive = in between;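 note: Galphao activated as the GDP aluminium fluoride complex binding bead-coupled RGS8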
RGS-Gao – modulates binding between human RGS4 and Galphao; shares compounds with RGS16-Gao; multiplexed bead flow cytometry, RGS–Galpha-o binding; RGS4–Galpha-o binding response, % at 10 µM; hit rate 99% among 1,600; AID 1504;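 note: fluorescently labeled Galpha-o bound to GDP with aluminium fluoride binding biotinylated RGS beads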
Avidin counter – counter-screen: compounds disrupting biotin binding to avidin beads; shares compounds with RGS16-Gao; streptavidin beads, fluorescein-biotin binding, flow cytometry; inhibition, % at 10 µM; 1,700 tested, under 10 active; AID 1783;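 active = inhibition above 50%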;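 note: median green fluorescence of gated singlet beads compared with DMSO control wells; 0% = DMSO wells and 100% = complete loss of bead fluorescence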
RGS8-Gao single – confirmation of regulators of human RGS8-Galphao interaction. hit rate 3% among 1,700. bead-based flow cytometry RGS8-Galphao binding, fluorescence; actives lie on both sides. AID 1836. shares compounds with RGS16-Gao. binding response (% of control), % at 10 µM; in the data active = binding response below about 72% or above about 130%; inactive = in between;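 note: Galphao activated as GDP AlF4 complex before binding bead RGS8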
RGS7-Gao confirm – confirmation of regulators of human RGS7-Galphao interaction | response (percent of control binding), % at 10 µM | shares compounds with RGS16-Gao | bead-based flow cytometry RGS7-Galphao binding; actives lie on both sides | hit rate 7.8% among 1,700 | AID 1837; in the data active = response below about 75% or above about 130%; inactive = in between;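 note: fluorescent Galphao activated with GDP and aluminum fluoride binding bead-coupled RGS7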
RGS16-Gao conf – confirmation of regulators of human RGS16-Galphao interaction; hit rate 4% among 1,700; bead-based flow cytometry, RGS16-Galphao binding; actives lie on both sides; response (% of control binding), % at 10 µM; shares compounds with RGS16-Gao; in the data active = response below about 74% or above about 130%; inactive = in between;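 note: Galphao activated as the GDP aluminium fluoride complex binding bead-coupled RGS16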
RGS4-Gao single – RGS4-Galphao interaction regulation, single point confirmation | RGS4-Galphao binding, multiplexed bead flow cytometry; actives lie on both sides | shares compounds with RGS16-Gao | binding response (% of control), % at 10 µM | hit rate 4% among 1,700; in the data active = binding response below about 74% or above about 130%; inactive = in between
RGS19-Gao single – confirmation of regulators of human RGS19-Galphao interaction. response (percent of control binding), % at 10 µM. shares compounds with RGS16-Gao. hit rate 5% among 1,700. bead-based flow cytometry RGS19-Galphao binding; actives lie on both sides. AID 1841; in the data active = response below about 50% or above about 160%; inactive = in between;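 note: 100% = no compound control and 0% = blank background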
The depositor's hits bear a star; [ ] = dose if it differs, or a comment. An excerpt weighted towards active compounds, which were near 0.74% of everything screened. Unless noted, the rule behind the calls is not given here.

`Cn1c(=O)n(C)c2cc(/C=C3/SC(=O)N(CC(=O)N4CCOCC4)C3=O)ccc21` gave RGS16-Gao 82.8, Biofilm kill mix 11.4, RGS4-Gao reg 95.2, RGS7-Gao reg 95.5 and RGS8-Gao 93.2.
For CCCc1nc(SCC(=O)c2ccc(OC)cc2)c2ccccc2n1 the results were Biofilm kill mix 10.0, Avidin counter 1.7, RGS8-Gao single 102.5, RGS7-Gao confirm 104.7, RGS16-Gao conf 104.2, RGS4-Gao single 103.2 and RGS19-Gao single 106.5.
For COc1ccccc1/C=N/NC(=O)c1ccc(-c2ccccc2)cc1 the results were RGS16-Gao 190.9*[activator], Biofilm kill mix 17.9, RGS4-Gao reg 117.4, RGS7-Gao reg 114.4, RGS8-Gao 122.6, RGS-Gao 117.4*, Avidin counter 1.8, RGS8-Gao single 95.2, RGS7-Gao confirm 61.3*, RGS16-Gao conf 77.2, RGS4-Gao single 75.6 and RGS19-Gao single 60.9.
Screening COc1ccc(OCc2csc(N)n2)cc1 returned RGS16-Gao 97.2, Biofilm kill mix 12.7, RGS4-Gao reg 94.3, RGS7-Gao reg 102.7 and RGS8-Gao 96.0.
For Cc1ccc(NS(=O)(=O)c2ccc(OCC(=O)NCc3cccnc3)cc2)cc1 the results were RGS16-Gao 23.3*, Biofilm kill mix 7.5, RGS4-Gao reg 89.2, RGS7-Gao reg 88.4, RGS8-Gao 69.0, RGS-Gao 89.2*, Avidin counter 0.9, RGS8-Gao single 98.2, RGS7-Gao confirm 93.9, RGS16-Gao conf 99.7, RGS4-Gao single 95.6 and RGS19-Gao single 94.6.
For CC(=O)N1CCN(c2ccc([N+](=O)[O-])c(-n3nc(C)cc3C)c2)CC1 the results were RGS16-Gao 9.6, Biofilm kill mix 17.5, RGS4-Gao reg 78.8, RGS7-Gao reg 84.0, RGS8-Gao 59.8*, RGS-Gao 78.8*, Avidin counter -1.7, RGS8-Gao single 92.1, RGS7-Gao confirm 86.2, RGS16-Gao conf 89.8, RGS4-Gao single 92.0 and RGS19-Gao single 86.4.
C/C(=N/NC(=O)c1cccc(N2CCCC2=O)c1)c1ccncc1 was read as RGS16-Gao 106.2, Biofilm kill mix 17.2, RGS4-Gao reg 103.3, RGS7-Gao reg 100.9 and RGS8-Gao 104.1.
Screening CCOc1ccc(N(CC(=O)N2CCC(Cc3ccccc3)CC2)S(C)(=O)=O)cc1 returned RGS16-Gao 105.0, Biofilm kill mix 19.0, RGS4-Gao reg 101.5, RGS7-Gao reg 101.2 and RGS8-Gao 102.8.
For CCn1nnc(NC(=O)COc2ccc([N+](=O)[O-])cc2)n1 the results were RGS16-Gao 89.4, Biofilm kill mix 1.5, RGS4-Gao reg 86.5, RGS7-Gao reg inconclusive and RGS8-Gao 96.4.
O=C(CCl)NC(=O)NC12CC3CC(CC(C3)C1)C2 was read as RGS16-Gao 111.2, Biofilm kill mix 7.5, RGS4-Gao reg 129.9, RGS7-Gao reg 188.9*[activator], RGS8-Gao 103.7, RGS-Gao 129.9*, Avidin counter -0.4, RGS8-Gao single 100.6, RGS7-Gao confirm 62.9*, RGS16-Gao conf 83.7, RGS4-Gao single 79.0 and RGS19-Gao single 53.7.
`COc1cccc(C(=O)NCCOc2cc(C)cc(C)c2)c1` gave RGS16-Gao 56.1, Biofilm kill mix 4.4, RGS4-Gao reg 91.2, RGS7-Gao reg 97.5, RGS8-Gao 80.6, Avidin counter -1.0, RGS8-Gao single 100.6, RGS7-Gao confirm 95.3, RGS16-Gao conf 100.3, RGS4-Gao single 97.8 and RGS19-Gao single 119.0.
Screening c1ccc(-c2nc(-c3ccco3)n3ccccc23)cc1 returned RGS16-Gao -2.4*, Biofilm kill mix 20.0, RGS4-Gao reg -6.6*, RGS7-Gao reg 0.6*, RGS8-Gao 7.9*, Avidin counter 1.4, RGS8-Gao single 89.8, RGS7-Gao confirm 87.5, RGS16-Gao conf 91.3, RGS4-Gao single 96.6 and RGS19-Gao single 82.9.
For Cc1ccc2nc(-c3cccnc3)c(Nc3ccccc3C)n2c1 the results were RGS16-Gao 98.9, Biofilm kill mix 28.8, RGS4-Gao reg 98.1, RGS7-Gao reg 98.5 and RGS8-Gao 99.5.
For O=c1cc(C(F)(F)C(F)F)oc2ccccc12 the results were Avidin counter 1.0, RGS8-Gao single 97.4, RGS7-Gao confirm 96.3, RGS16-Gao conf 97.0, RGS4-Gao single 98.1 and RGS19-Gao single 106.5.
For CC/C(=N/O)c1cnnc(SC)n1 the results were RGS16-Gao 16.0*, Biofilm kill mix 13.1, RGS4-Gao reg 94.5, RGS7-Gao reg 96.8, RGS8-Gao 84.0, RGS-Gao 94.5*, Avidin counter 0.3, RGS8-Gao single 103.5, RGS7-Gao confirm 93.6, RGS16-Gao conf 106.4, RGS4-Gao single 96.0 and RGS19-Gao single 90.6.
For Cn1c(=O)c(Oc2ccc(Cl)cc2)c(O)c2ccccc21 the results were RGS16-Gao 114.6, Biofilm kill mix 15.4, RGS4-Gao reg 102.7, RGS7-Gao reg 102.3 and RGS8-Gao 105.9.
`COC(=O)CC1=C(C(=O)OC)[C@@H](c2ccccc2[N+](=O)[O-])C(C#N)=C(N)O1` gave RGS16-Gao 97.2, Biofilm kill mix 10.8, RGS4-Gao reg 99.3, RGS7-Gao reg inconclusive and RGS8-Gao 99.8.
Cc1cc(Nc2ccccc2)c2c([N+](=O)[O-])ccc(C)c2n1 was read as RGS16-Gao 104.1, Biofilm kill mix 4.2, RGS4-Gao reg 103.5, RGS7-Gao reg 98.3 and RGS8-Gao 101.2.
`Cc1cc(C)c2c(=O)n(CC(=O)NC3CCCC3)sc2n1` gave RGS16-Gao 41.3, Biofilm kill mix 22.4, RGS4-Gao reg 93.1, RGS7-Gao reg inconclusive and RGS8-Gao 81.0.
For CC1CCC(NC(=O)CN(C)S(=O)(=O)c2cccc3cccnc23)CC1 (stereo not drawn) the results were RGS16-Gao 19.5*, Biofilm kill mix 23.9, RGS4-Gao reg 26.4*, RGS7-Gao reg inconclusive, RGS8-Gao 32.7*, Avidin counter 1.3, RGS8-Gao single 101.0, RGS7-Gao confirm 100.8, RGS16-Gao conf 98.8, RGS4-Gao single 99.6 and RGS19-Gao single 105.5.
